The subject of assay [1] is SH-SY5Y. Kind of assay: Cytotoxicity against human SH-SY5Y cells assessed as cell viability after 48 hrs by MTT assay. It is filed as functional, cell-based. In a few lines:
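SH-SY5Y cells incubated with compound for 48 h and viability measured by MTT. Values are mean ± SEM of 8-12 determinations.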

In assay [2] the test system is SH-SY5Y. The assay is described as follows: Induction of autophagy in human SH-SY5Y cells assessed as LC3/phosphotidylethanolamine coupling after 40 hrs by Western blot analysis. It is filed as functional, cell-based. In a few lines:
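Western blot of LC3-I and LC3-II, with tubulin as reference, in untreated and treated cells exposed to 10 nM compound. Six independent experiments were run, using two LC3 antibodies from different sources.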

Assay [3] has as its system SH-SY5Y. The assay is described as follows: Cytotoxicity against human SH-SY5Y cells assessed as reduction of total cellular NAD(P) level. It is filed as functional, cell-based.
Assay [4] concerns SH-SY5Y. The assay is described as follows: Cytotoxicity against human SH-SY5Y cells assessed as reduction of total cellular NAD(P) level at 300 nM relative to control. It is filed as functional. Set-up: scale not given: the % may be the effect or the level left. In outline: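 Total cellular NAD levels in SH-SY5Y cells screened at a single fixed concentration of 300 nM. Expressed relative to control, n = 10.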

Assay [5] has as its system SH-SY5Y. The assay is described as follows: Cytotoxicity against human SH-SY5Y cells assessed as reduction of total cellular NAD(P) level at 1 uM relative to control. It is filed as functional. Set-up: scale not given: the % may be the effect or the level left.
Assay [6] deals with SH-SY5Y. The assay is described as follows: Cytotoxicity against human SH-SY5Y cells assessed as cell viability after 48 hrs by MTT assay relative to control in presence of nicotinamide. It is filed as functional.

Active and inactive are the calls of the source. The rule behind the calls is not given here.

On to `O=C(/C=C/c1cccnc1)NCCCCC1CCN(C(=O)c2ccccc2)CC1` [DAPORINAD], for which the IC50 in the assay on SH-SY5Y [1] came out at 1.7 nM; in the assay on SH-SY5Y [3] it was 0.5 nM. For the same molecule, the result in the assay with SH-SY5Y [2] was Active.

Turning to `O=C(CCCCCCn1cc(-c2cccnc2)nn1)Nc1ccccc1Oc1ccccc1`, the Activity was 81.3% in the assay with SH-SY5Y [4] and 24.7% in the assay on SH-SY5Y [5]. The half-inhibitory concentration (IC50) with SH-SY5Y [1] was 120 nM.

On to `NC(=O)c1cccnc1` [NIACINAMIDE], for which the Activity in the assay on SH-SY5Y [6] amounted to 31%.

As for `O=C(CCCCCCCn1cc(-c2cccnc2)nn1)Nc1ccccc1Oc1ccccc1`, the Activity was determined as 87.9% in the assay with SH-SY5Y [4] and 17.7% in the assay on SH-SY5Y [5]. For the same molecule, the IC50 in the assay on SH-SY5Y [1] amounted to 37 nM.

As for `O=C(CCCCCCCn1cc(-c2cccnc2)nn1)NCC(c1ccccc1)c1ccccc1`, the Activity with SH-SY5Y [4] was found to be 11%; in the assay on SH-SY5Y [5], 23%. In addition, the half-maximal inhibitory concentration (IC50) in the assay with SH-SY5Y [1] is 97 nM; in the assay on SH-SY5Y [3] it was 49.2 nM.

Consider `COc1ccccc1NC(=O)CCCCCCn1cc(-c2cccnc2)nn1`, for which the Activity with SH-SY5Y [4] was 87.9%.

On to `O=C(CCCCCCn1cc(-c2cccnc2)nn1)NCC(c1ccccc1)c1ccccc1`, for which the Activity with SH-SY5Y [4] is listed as 83.8%; with SH-SY5Y [5] it was 16.8%.

For `O=C(CCCCCCCCn1cc(-c2cccnc2)nn1)Nc1ccccc1Oc1ccccc1`, the Activity is 79.5% in the assay with SH-SY5Y [4] and 22.6% in the assay with SH-SY5Y [5]. For the same molecule, in the assay on SH-SY5Y [1], the 50% inhibitory concentration (IC50) was found to be 78 nM.

On to `O=C(CCCCCCCn1cc(-c2cccnc2)nn1)Nc1ccccc1Cc1ccccc1`, for which the Activity turned out to be 75.2% in the assay with SH-SY5Y [4] and 30% in the assay with SH-SY5Y [5]. Besides, in the assay on SH-SY5Y [1], the 50% inhibitory concentration (IC50) worked out at 72 nM.

As to `O=C(CCCCCCCn1cc(-c2cccnc2)nn1)Oc1ccccc1-c1ccccc1`, the Activity in the assay with SH-SY5Y [4] worked out at 74.7%.

`O=C(CCCCCCn1cc(-c2cccnc2)nn1)Nc1ccccc1Cc1ccccc1`: the values for the Activity with SH-SY5Y [4] and in the assay with SH-SY5Y [5] were 86.1% and 28%, respectively.

Turning to `N#CCCCc1cn(-c2ccncc2)nn1`, the Activity in the assay on SH-SY5Y [4] was determined as 87.8%; with SH-SY5Y [5] it was 31%.

With `O=C(CCCCCCn1cc(-c2cccnc2)nn1)Nc1ccccc1-c1ccccc1`, the results for the Activity in the assay with SH-SY5Y [4] and with SH-SY5Y [5] were 88.2% and 26.2%, respectively. In addition, in the assay on SH-SY5Y [1], the IC50 was found to be 56 nM.

For the molecule `O=C(CCCCCCCn1cc(-c2cccnc2)nn1)n1c2ccccc2c2ccccc21`, the Activity in the assay with SH-SY5Y [4] is given as 12%. In addition, the figures for the IC50 in the assay with SH-SY5Y [1] and in the assay with SH-SY5Y [3] were 37.4 nM and 17.1 nM, respectively.

As to `O=C(CCCCCCn1cc(-c2cccnc2)nn1)Nc1ccccc1Cl`, the Activity in the assay with SH-SY5Y [4] is given as 79.5%. Also, the IC50 in the assay on SH-SY5Y [1] stood at 205 nM.

As to `O=C(CCCCCCCCn1cc(-c2cccnc2)nn1)Nc1ccccc1-c1ccccc1`, the figures for the Activity in the assay on SH-SY5Y [4] and in the assay on SH-SY5Y [5] were 35.6% and 13%, respectively. Besides, the IC50 in the assay with SH-SY5Y [1] was found to be 14.6 nM; in the assay with SH-SY5Y [3], 84.4 nM.

Turning to `O=C(CCCCCCCCn1cc(-c2cccnc2)nn1)NCC(c1ccccc1)c1ccccc1`, the figures for the Activity in the assay with SH-SY5Y [4] and in the assay on SH-SY5Y [5] were 77.3% and 32.3%, respectively. The IC50 with SH-SY5Y [1] came out at 157 nM.

In the case of `O=C(CCCCCCCCn1cc(-c2cccnc2)nn1)Nc1ccccc1Cc1ccccc1`, the Activity in the assay with SH-SY5Y [4] is 74.7%; in the assay on SH-SY5Y [5], 13.1%. The concentration for half-maximal inhibition (IC50) in the assay with SH-SY5Y [1] is 82 nM.
